In ChEMBL document CHEMBL1141960, “Synthesis and evaluation of novel 8,6-fused bicyclic peptidomimetic compounds as interleukin-1beta converting enzyme inhibitors” (Bioorg Med Chem Lett, 2005):

Key:
[1] = molecular target: T1, Caspase-3 (Homo sapiens, UniProt P42574); assay: Inhibitory activity against Caspase 3
T1 sequence (P42574 whole entry): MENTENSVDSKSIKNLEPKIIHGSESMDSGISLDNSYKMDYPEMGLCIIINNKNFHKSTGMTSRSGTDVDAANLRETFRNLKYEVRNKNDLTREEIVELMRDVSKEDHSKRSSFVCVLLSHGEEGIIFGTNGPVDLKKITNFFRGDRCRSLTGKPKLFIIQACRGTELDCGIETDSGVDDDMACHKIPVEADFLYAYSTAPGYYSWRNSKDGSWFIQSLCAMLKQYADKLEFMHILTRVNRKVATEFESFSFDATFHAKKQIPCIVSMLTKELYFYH

[2] = molecular target: T2, Caspase-1 (Homo sapiens, UniProt P29466); assay: Inhibitory activity against Caspase 1
T2 sequence (P29466 whole entry): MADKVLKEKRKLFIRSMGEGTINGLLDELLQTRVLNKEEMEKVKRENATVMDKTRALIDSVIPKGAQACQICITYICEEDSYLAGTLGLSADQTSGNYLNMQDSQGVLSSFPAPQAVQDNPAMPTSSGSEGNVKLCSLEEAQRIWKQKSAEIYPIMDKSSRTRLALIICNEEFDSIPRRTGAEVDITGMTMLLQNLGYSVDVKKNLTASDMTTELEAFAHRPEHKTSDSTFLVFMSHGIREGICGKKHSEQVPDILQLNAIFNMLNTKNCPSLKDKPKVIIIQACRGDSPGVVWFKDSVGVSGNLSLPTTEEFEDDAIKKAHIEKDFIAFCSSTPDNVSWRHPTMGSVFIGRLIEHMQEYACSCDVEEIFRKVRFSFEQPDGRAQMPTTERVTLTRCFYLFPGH

[3] = molecular target: Caspase-8 (Homo sapiens, UniProt Q14790); assay: Inhibitory activity against Caspase 8
Sequence of Caspase-8 (Q14790 217-374 limits assumed): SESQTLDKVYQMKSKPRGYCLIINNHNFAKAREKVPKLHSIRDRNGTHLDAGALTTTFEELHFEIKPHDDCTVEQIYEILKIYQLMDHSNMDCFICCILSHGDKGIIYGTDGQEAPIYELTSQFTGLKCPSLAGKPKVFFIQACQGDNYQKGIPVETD
Sequence of Caspase-8 (Q14790 385-479 limits assumed): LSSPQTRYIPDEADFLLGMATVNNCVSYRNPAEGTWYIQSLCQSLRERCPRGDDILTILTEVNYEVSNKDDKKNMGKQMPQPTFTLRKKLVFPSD

[4] = test system: THP-1; assay: Inhibitory activity in THP1 whole cell assay measuring IL1-beta production; format: functional, cell-based; settings: Homo sapiens
Outline: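 Human monocytic THP-1 cells, 2 × 10^6/ml in RPMI 1640, preincubated 15 min with compound added from DMSO solutions (test range 1 nM to 10 μM) or without, then stimulated with LPS 1 μg/ml for 4 h total; cells spun down and IL-1β released into conditioned medium quantified by ELISA.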

SMILES | IC50 [1] | IC50 [2] | IC50 [3] | IC50 [4]
O=C1C[C@H](NC(=O)[C@@H]2COC[C@@H]3C/C=C\C[C@H](NC(=O)c4ccc(C(F)(F)F)cc4)C(=O)N32)C(O)O1 (stereo partly specified) | > 10000 nM | 135 nM | 6450 nM | –
O=C1C[C@H](NC(=O)[C@@H]2CN(S(=O)(=O)c3ccccc3)C[C@@H]3CCCC[C@H](NC(=O)c4nccc5ccccc45)C(=O)N32)C(O)O1 (stereo partly specified) | > 10000 nM | 1 nM | 160 nM | 87 nM
O=C1C[C@H](NC(=O)[C@@H]2COC[C@@H]3C/C=C\C[C@H](NC(=O)c4ccc5ccccc5c4)C(=O)N32)C(O)O1 (stereo partly specified) | > 10000 nM | 3 nM | 2590 nM | 62 nM
O=C1C[C@H](NC(=O)[C@@H]2CN(S(=O)(=O)c3ccccc3)C[C@@H]3CCCC[C@H](NC(=O)c4ccccc4)C(=O)N32)C(O)O1 (stereo partly specified) | > 10000 nM | 2 nM | 106 nM | 159 nM
O=C1C[C@H](NC(=O)[C@@H]2COC[C@@H]3CCCC[C@H](NC(=O)c4nccc5ccccc45)C(=O)N32)C(O)O1 (stereo partly specified) | > 10000 nM | 1 nM | 264 nM | 101 nM
O=C1C[C@H](NC(=O)[C@@H]2COC[C@@H]3C/C=C\C[C@H](NC(=O)c4cc5ccccc5s4)C(=O)N32)C(O)O1 (stereo partly specified) | > 10000 nM | 3 nM | 1600 nM | 57 nM
O=C1C[C@H](NC(=O)[C@@H]2CN(C(=O)OCc3ccccc3)C[C@@H]3C/C=C\C[C@H](NC(=O)c4nccc5ccccc45)C(=O)N32)C(O)O1 (stereo partly specified) | > 10000 nM | 1 nM | 4 nM | 154 nM
CS(=O)(=O)N1C[C@@H]2CCCC[C@H](NC(=O)c3ccccc3)C(=O)N2[C@H](C(=O)N[C@H]2CC(=O)OC2O)C1 (stereo partly specified) | > 10000 nM | 6 nM | 384 nM | 174 nM
CC(=O)N1C[C@@H]2CCCC[C@H](NC(=O)c3ccccc3)C(=O)N2[C@H](C(=O)N[C@H]2CC(=O)OC2O)C1 (stereo partly specified) | > 10000 nM | 6 nM | 481 nM | 1260 nM
CS(=O)(=O)N1C[C@@H]2CCCC[C@H](NC(=O)c3nccc4ccccc34)C(=O)N2[C@H](C(=O)N[C@H]2CC(=O)OC2O)C1 (stereo partly specified) | > 10000 nM | 1 nM | 917 nM | 168 nM
O=C1C[C@H](NC(=O)[C@@H]2COC[C@@H]3C/C=C\C[C@H](NC(=O)c4cccc(Cl)c4)C(=O)N32)C(O)O1 (stereo partly specified) | > 10000 nM | 7 nM | 1550 nM | 118 nM
CN1C[C@@H]2CCCC[C@H](NC(=O)c3ccccc3)C(=O)N2[C@H](C(=O)N[C@H]2CC(=O)OC2O)C1 (stereo partly specified) | > 10000 nM | 5 nM | 247 nM | 1820 nM
O=C1C[C@H](NC(=O)[C@@H]2COC[C@@H]3C/C=C\C[C@H](NC(=O)c4ccccc4)C(=O)N32)C(O)O1 (stereo partly specified) | > 10000 nM | 130 nM | 7900 nM | –
O=C1C[C@H](NC(=O)[C@@H]2CNC[C@@H]3CCCC[C@H](NC(=O)c4nccc5ccccc45)C(=O)N32)C(O)O1 (stereo partly specified) | > 10000 nM | 1 nM | 595 nM | 156 nM
O=C1C[C@H](NC(=O)[C@@H]2CN(C(=O)Nc3ccccc3)C[C@@H]3CCCC[C@H](NC(=O)c4ccccc4)C(=O)N32)C(O)O1 (stereo partly specified) | > 10000 nM | 5 nM | 601 nM | 1690 nM
O=C1C[C@H](NC(=O)[C@@H]2COC[C@@H]3C/C=C\C[C@H](NC(=O)c4ccc(Cl)cc4)C(=O)N32)C(O)O1 (stereo partly specified) | > 10000 nM | 74 nM | 3770 nM | –
O=C1C[C@H](NC(=O)[C@@H]2COC[C@@H]3CCCC[C@H](NC(=O)c4ccc5ccccc5c4)C(=O)N32)C(O)O1 (stereo partly specified) | > 10000 nM | 1 nM | 911 nM | 60 nM
O=C1C[C@H](NC(=O)[C@@H]2COC[C@@H]3C/C=C\C[C@H](NC(=O)c4nccc5ccccc45)C(=O)N32)C(O)O1 (stereo partly specified) | > 10000 nM | 3 nM | 1590 nM | 182 nM
O=C1C[C@H](NC(=O)[C@@H]2CN(S(=O)(=O)c3ccccc3)C[C@@H]3CCCC[C@H](NC(=O)c4ccc5ccccc5c4)C(=O)N32)C(O)O1 (stereo partly specified) | > 10000 nM | 1 nM | 50 nM | 153 nM
O=C1C[C@H](NC(=O)[C@@H]2COC[C@@H]3C/C=C\C[C@H](NC(=O)c4ccccc4Cl)C(=O)N32)C(O)O1 (stereo partly specified) | > 10000 nM | 33 nM | 448 nM | –

Results, then the compound that gave them:

IC50 [1] | IC50 [2] | IC50 [3] | IC50 [4] | SMILES
> 10000 nM | 9 nM | 4190 nM | 132 nM | O=C1C[C@H](NC(=O)[C@@H]2COC[C@@H]3C/C=C\C[C@H](NC(=O)c4cccc(C(F)(F)F)c4)C(=O)N32)C(O)O1 (stereo partly specified)
3260 nM | 1 nM | 13 nM | 125 nM | O=C1C[C@H](NC(=O)[C@@H]2CN(C(=O)OCc3ccccc3)C[C@@H]3C/C=C\C[C@H](NC(=O)c4ccccc4)C(=O)N32)C(O)O1 (stereo partly specified)
> 10000 nM | 1 nM | 283 nM | 46 nM | CS(=O)(=O)N1C[C@@H]2CCCC[C@H](NC(=O)c3ccc4ccccc4c3)C(=O)N2[C@H](C(=O)N[C@H]2CC(=O)OC2O)C1 (stereo partly specified)
> 10000 nM | 10 nM | 384 nM | 245 nM | O=C1C[C@H](NC(=O)[C@@H]2CNC[C@@H]3CCCC[C@H](NC(=O)c4ccccc4)C(=O)N32)C(O)O1 (stereo partly specified)
> 10000 nM | 50 nM | 670 nM | – | O=C1C[C@H](NC(=O)[C@@H]2COC[C@@H]3C/C=C\C[C@H](NC(=O)c4ccccc4C(F)(F)F)C(=O)N32)C(O)O1 (stereo partly specified)
4850 nM | 1 nM | 5 nM | 106 nM | O=C1C[C@H](NC(=O)[C@@H]2CN(C(=O)OCc3ccccc3)C[C@@H]3C/C=C\C[C@H](NC(=O)c4ccc5ccccc5c4)C(=O)N32)C(O)O1 (stereo partly specified)
> 10000 nM | 1 nM | 429 nM | 178 nM | O=C1C[C@H](NC(=O)[C@@H]2COC[C@@H]3CCCC[C@H](NC(=O)c4cc5ccccc5s4)C(=O)N32)C(O)O1 (stereo partly specified)
> 10000 nM | 1 nM | 506 nM | 75 nM | O=C1C[C@H](NC(=O)[C@@H]2CNC[C@@H]3CCCC[C@H](NC(=O)c4ccc5ccccc5c4)C(=O)N32)C(O)O1 (stereo partly specified)
8070 nM | 7 nM | 38 nM | 1420 nM | O=C1C[C@H](NC(=O)[C@@H]2CN(C(=O)c3ccccc3)C[C@@H]3CCCC[C@H](NC(=O)c4ccccc4)C(=O)N32)C(O)O1 (stereo partly specified)
